Source: PubChem (several laboratories)
L major viab = Leishmania major promastigote growth inhibition, primary screen; inhibition, % at 10 µM; Leishmania major promastigotes, resazurin fluorescence viability; actives 9% (n = 200,000);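 also: promastigotes grown with compound for 44 hours at 28 °C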
G6PDH CS = L. mesenteroides G6PDH inhibitors, counter-screen for G6PDH-coupled screening assays, biochemical, Leuconostoc mesenteroides enzyme; glucose-6-phosphate dehydrogenase [Leuconostoc mesenteroides]; inhibition, % at 5 µM; Purified L. mesenteroides G6PDH, diaphorase/resazurin coupled fluorescence, 45 min; actives 0.12% (n = 200,000)
PfGluPho inh = PfG6PD enzyme inhibitors, primary screen, biochemical, fluorescence intensity, uHTS | glucose-6-phosphate dehydrogenase-6-phosphogluconolactonase (Plasmodium falciparum 3D7) | PfGluPho enzyme, NADPH resazurin-diaphorase fluorescence | inhibition, % at 20 µM | actives 0.78% (n = 350,000) | AID 504690, 2011;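 active = inhibition reaching at least a set limit at 20 µM in the primary screen, cut at about 59% in these data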;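 also: 0% = DMSO wells with substrate and 100% = DMSO wells lacking glucose-6-phosphate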
Diaphorase act = compounds boosting diaphorase resazurin reduction – biochemical, uHTS, resorufin fluorescence, counter-screen for diaphorase-coupled primary assays, primary screen; Diaphorase/resazurin coupled assay, 16 min; hits give high values; 1 = vehicle wells, 0 = NADH-free wells; activation factor at 20 µM; actives 0.005% (n = 190,000);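 active = diaphorase activity raised at least twofold by the compound at 20 µM; inactive = activation factor below 2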
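Material: Clostridium kluyveri diaphorase, purified enzyme; Quantity: enzyme 0.07 U/mL final; Medium: HEPES pH 7.4 buffer with MgCl2 and Tween 20; Dosing: single compound dose of 20 µM, 1% DMSO final; Schedule: 16 min reaction at room temperature; Measured by: red resorufin fluorescence at 544/590 nm excitation/emission.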
DTT redox prof = compounds producing H2O2 with reducing agent – biochemical, NIH compound library profiling, artefact control for MLSCN library redox annotation, primary screen. DTT-dependent redox cycling H2O2, phenol red/HRP absorbance; 100% = 100 µM peroxide control, 0% = buffer. activation, % at 10 µM. actives 0.03% (n = 200,000). AID 878, 2007;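 active = activation of at least 50% relative to the plate's high and low controls in the primary single-dose screen; inactive = activation below 50%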;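 also: compound incubated with DTT at 0.8 mM final as the reducing agent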
Diaphorase inh = diaphorase inhibitors and chemical oxidizers, primary screen, counter-screen for diaphorase-coupled primary assays, biochemical, uHTS, resorufin fluorescence. diaphorase resazurin-to-resorufin fluorescence, NADH, 16 min; bacterial (C. kluyveri) enzyme, not human. inhibition, % at 20 µM. actives 0.69% (n = 190,000);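 active = primary screen inhibition at 20 µM above a set limit, cut at about 50% in these data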;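 also: plate controls were DMSO with full reaction for no effect and wells lacking NADH for full effect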
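controls = No-NADH positive control and DMSO neutral control | system = Clostridium kluyveri diaphorase enzyme | timing = reaction incubation of 16 min at room temperature | signal = resorufin fluorescence 544/590 nm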
Active calls of the source: *; · = not tested or not shown. Many of the other results were omitted from the sample, so hits are more common in it than they were. Rule as the data show it, unless noted: active = inhibition above about 50%; inactive = the rest.

SMILES | L major viab | G6PDH CS | PfGluPho inh | Diaphorase act | DTT redox prof | Diaphorase inh
CC1C/C(=N\NC(=S)NC(C)C)CC(C)(C)C1 (stereo not drawn) | 100.3* | 0.9 | 11.7 | 0.9 | 0.1 | 8.6
CCCc1nc(NCCCOCC)c2nnn(Cc3ccccc3)c2n1 | · | · | 14.2 | · | · | ·
CCN(CC)CCCn1c2c(c(SCC(=O)N3CCc4ccccc43)nc1=O)CCC2 | · | · | 11.1 | · | · | ·
N#Cc1c(NC(=O)c2ccccc2Cl)n(Cc2ccccc2)c2nc3ccccc3nc12 | -6.0 | -13.2 | 8.9 | 0.6 | 4.3 | 38.1
CC(=O)Nc1ccc(NC(=O)c2ccc(-n3c(C)ccc3C)cc2)cc1 | 68.5* | -16.7 | -7.9 | 0.9 | -0.7 | 11.5
Cc1noc(C)c1COc1ccccc1C(=O)N(C)CC(=O)Nc1ccc(F)cc1 | · | · | -7.2 | · | · | ·
O=c1c2c(nc3c(-c4ccccc4)c[nH]n13)CCCC2 | 73.7* | 3.5 | 7.4 | 0.9 | 3.0 | 9.3
C=CCc1ccc(OCCCCOc2ccc(C(=O)O)cc2)c(OC)c1 | -9.0 | 3.9 | -28.6 | 1 | -1.4 | 3.8
Cc1ccc2nc(NC(=S)NC(=O)c3cccs3)sc2c1 | 58.9* | 5.1 | -1.0 | 0.9 | 0.7 | 14.1
Cn1ccnc1C(=O)c1cc(SCC(=O)NCc2ccccc2)nc2ccccc12 | 12.5 | -6.6 | -5.1 | 0.9 | -0.6 | 12.6
C[C@@H]1CNC(=O)c2c(C(=O)N[C@@H](Cc3c[nH]c4ccccc34)C(=O)OC(C)(C)C)ncn21 | · | · | 1.8 | · | · | ·
N#C/C(=C\c1cn(-c2ccccc2)nc1-c1cccnc1)c1nnc2n1CCCCC2 | 12.3 | 3.3 | -8.5 | 0.8 | 0.2 | 19.5
CC1=C(C(=O)c2ccccc2)C(c2cn(-c3ccccc3)nc2-c2ccc(Cl)cc2)NC(=S)N1 (stereo not drawn) | 100.2* | 5.5 | 10.0 | 0.9 | -4.3 | 14.3
CCOC(=O)C1CCN(S(=O)(=O)c2ccc3c(c2)CCN3C(=O)C2CCC2)CC1 | · | · | 15.5 | · | · | ·
COc1ccc(/C=N/Nc2nc(NCc3ccco3)nc(Nc3ccc(OC)cc3)n2)cc1 | 77.2* | -4.2 | -1.7 | 0.8 | 0.6 | 20.5
O=C1CCCC2=C1C(c1cccs1)Nc1ccc3ncccc3c12 (stereo not drawn) | 5.8 | 3.1 | 21.8 | 1 | -7.8 | 2.8
CCOC(=O)CSc1nc2c(sc(=S)n2-c2ccccc2)c(=O)n1-c1ccc(OC)cc1OC | · | · | 65.1* | · | · | ·
CCCCn1c(NC(=S)Nc2ccccc2)nc2ccccc21 | 80.0* | -21.4 | 1.2 | 1 | 0.0 | 0.0
COc1ccccc1NC(=O)CSc1ccc(-c2cccs2)nn1 | 14.9 | 2.2 | 38.5 | 0.4 | -0.4 | 57.4*
COC(=O)c1ccc(-n2c(C)cc(C(=O)CSc3cccc[n+]3[O-])c2C)cc1 | 98.0* | 1.3 | 10.7 | 0.9 | -0.4 | 8.7
CN(C#N)c1nc(Cl)nc(Nc2cccc(Cl)c2)n1 | -0.7 | -8.8 | 0.1 | 0.9 | -0.6 | 9.9
Brc1c(OCCOCCn2cncn2)ccc2ccccc12 | 65.5* | -9.0 | 3.9 | 0.8 | 0.5 | 22.5
Cc1cc(Nc2cccc(F)c2)nc(NCc2ccccc2)n1 | 100.4* | 3.3 | 46.2 | 0.9 | 0.6 | 8.0
O=C1CSC(c2c(F)cccc2Cl)N1c1cccc(F)c1 (stereo not drawn) | 88.2* | 12.6 | -7.4 | 1.1 | 2.4 | -5.4
CCOC(=O)C1=C(CNCCc2ccc(Cl)cc2)NC(=O)NC1c1ccc2c(c1)OCO2 (stereo not drawn) | 80.2* | -15.5 | 0.8 | 0.9 | 3.2 | 8.7
SMILES | L major viab | G6PDH CS | PfGluPho inh | Diaphorase act | DTT redox prof | Diaphorase inh
CC(C)c1ccc(Nc2nc(Cl)nc(NCCO)n2)cc1 | · | · | 6.7 | · | · | ·
COc1ccc(-n2cc(CNCC3CCOCC3)c(-c3cccc(F)c3)n2)cc1 | 86.8* | 6.5 | -7.2 | 1 | -1.6 | -4.3
N#C/C(=C\c1c(F)cccc1Cl)C(=O)NC1CC1 | · | · | 11.0 | · | · | ·
Cc1cccc(N(C(=O)c2nsc(Cl)c2Cl)C(C(=O)NC2CCCC2)c2ccc(O)cc2)c1C (stereo not drawn) | 98.0* | 3.5 | 5.0 | 0.9 | -0.4 | 11.0
CCC(=O)Nc1c(C#N)c2nc3ccccc3nc2n1C1CCCCC1 | 4.1 | 4.4 | 35.5 | 0.7 | 0.4 | 27.9
Cc1ccc(C(=O)C(C)Oc2cccc(NC(=O)c3ccco3)c2)cc1 (stereo not drawn) | 97.1* | 0.1 | -1.8 | 1 | 0.8 | -0.3
O=C(OCc1cccc(C(F)(F)F)c1)c1cc([N+](=O)[O-])ccc1N1CCOCC1 | · | · | 25.8 | · | · | ·
O=C(O)c1cc(S(=O)(=O)N2CCN(C(c3ccccc3)c3ccccc3)CC2)ccc1Cl | · | · | -7.2 | · | · | ·
c1ccc2c(c1)NC1(CCCCCC1)n1c-2nc2ccccc21 | 27.9 | 16.9 | 10.1 | 0.8 | -0.1 | 15.7
COc1nnc(-c2ccc(C)cc2)c2ccccc12 | · | · | -13.1 | · | · | ·
O=C(Nc1ccccc1-c1ccccc1)C1CCCC1 | 0.1 | 5.6 | -8.1 | 0.9 | -1.9 | 9.7
CNC(=O)c1ccccc1Nc1ccc(SC(F)F)cc1 | · | · | -11.6 | · | · | ·
CCn1c(=O)n(CC)c2cc(S(=O)(=O)NCCOc3ccccc3)c(C)cc21 | 99.5* | 12.1 | -8.4 | 0.9 | 3.1 | 9.8
CC(=O)N(C)c1ccc(C(O)(C(F)(F)F)C(F)(F)F)cc1 | 98.9* | 3.3 | 3.6 | 0.9 | -0.2 | 5.0
Cc1ccc(NC(=O)C2CC(=O)N(C(C)c3ccccc3)C2)cc1 (stereo not drawn) | · | · | -3.8 | · | · | ·
COCCNc1nc(-c2ccccc2)nc2ccccc12 | 83.8* | 15.8 | 11.3 | · | 0.1 | ·
O=C(Nn1cc(C(=O)Nc2ccccc2F)c2ccccc2c1=O)c1cnccn1 | 73.7* | 27.7 | 6.5 | 1 | -2.4 | 2.6
Cc1ccc2nc(-c3ccncc3)c(NC3CCCC3)n2c1 | 30.8 | 2.5 | -25.2 | 0.9 | 0.2 | 9.9
CCC(CC)NCc1ccc2c(c1)c1ccccc1n2CC | 95.5* | 11.1 | 6.9 | 1 | -0.7 | -4.6
O=C(Cc1c(F)cccc1Cl)NNC(=S)Nc1ccc(S(=O)(=O)Nc2ncccn2)cc1 | · | · | -42.8 | · | · | ·
CC1(C)NC(=O)N(CCCCOc2ccc(Cl)cc2C=O)C1=O | 57.0* | 10.0 | 9.7 | 0.9 | -0.9 | 12.5
CCCCNc1nc(=S)[nH]c2cc(OC)c(OC)cc12 | 25.7 | -3.7 | 36.3 | 0.8 | -0.3 | 24.0
O=C(CCc1ccc(S(=O)(=O)N2CCOCC2)cc1)N1CCc2ccccc2C1 | 4.4 | 2.1 | -4.0 | 1 | -0.1 | 2.8
